Reference: ChEMBL document CHEMBL2331224 (J Med Chem, 2013)
Activity calls are given as the source filed them. No cut-off for these calls is given here.

Legend:
Mus musculus [1] = test: Toxicity against KKAy mouse assessed as total cholesterol level at 10 mg/kg/day, po for 14 days (reference value: 153.2 +/- 11.1 mg/dL); format: organism-based; parameters: route oral; settings: in vivo, 336 h
Mus musculus [2] = test: Toxicity against KKAy mouse assessed as plasma gammaGTP level at 10 mg/kg/day, po for 14 days (reference value: 5.8 +/- 0.6 IU); format: organism-based; parameters: route oral; settings: in vivo, 336 h
Mus musculus [3] = test: Toxicity against KKAy mouse assessed as plasma ALT level at 10 mg/kg/day, po for 14 days (reference value: 17.6 +/- 0.9 IU); format: organism-based; parameters: route oral; settings: in vivo, 336 h
Mus musculus [4] = test: Toxicity against KKAy mouse assessed as plasma AST level at 10 mg/kg/day, po for 14 days (reference value: 49.6 +/- 2.3 IU); format: organism-based; parameters: route oral; settings: in vivo, 336 h
Rattus norvegicus [5] = test: Toxicity in Sprague-Dawley rat assessed as change in weight of organs at 30 mg/kg, po for 28 days; format: organism-based; parameters: dose 30 mg/kg, route oral; settings: in vivo, 672 h
Outline: (§1)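 Male and female SD rats, four weeks old on arrival, two per cage. Oral 30 mg/kg/day or vehicle (1% ethanol/0.5% CMC in water, 5 mL/kg) for 28 days, body weight recorded daily. After overnight fasting and isoflurane anaesthesia, liver, brain, kidney, spleen and testis were weighed, and serum was collected (2000g, 10 min, 4 °C) for blood chemistry.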

Rattus norvegicus [6] = test: Hepatotoxicity in Sprague-Dawley rat at 30 mg/kg/day, po for 28 days; format: toxicity, organism-based; parameters: route oral; settings: in vivo, 672 h; outline: as §1
[7] = biological target: T1, Retinoic acid receptor RXR-alpha (Mus musculus) (UniProt P28700); test: Partial agonist activity at mouse RXRalpha expressed in COS1 cells by luciferase reporter gene assay relative to bexarotene; format: cell-based; settings: COS-1
T1 sequence (whole entry): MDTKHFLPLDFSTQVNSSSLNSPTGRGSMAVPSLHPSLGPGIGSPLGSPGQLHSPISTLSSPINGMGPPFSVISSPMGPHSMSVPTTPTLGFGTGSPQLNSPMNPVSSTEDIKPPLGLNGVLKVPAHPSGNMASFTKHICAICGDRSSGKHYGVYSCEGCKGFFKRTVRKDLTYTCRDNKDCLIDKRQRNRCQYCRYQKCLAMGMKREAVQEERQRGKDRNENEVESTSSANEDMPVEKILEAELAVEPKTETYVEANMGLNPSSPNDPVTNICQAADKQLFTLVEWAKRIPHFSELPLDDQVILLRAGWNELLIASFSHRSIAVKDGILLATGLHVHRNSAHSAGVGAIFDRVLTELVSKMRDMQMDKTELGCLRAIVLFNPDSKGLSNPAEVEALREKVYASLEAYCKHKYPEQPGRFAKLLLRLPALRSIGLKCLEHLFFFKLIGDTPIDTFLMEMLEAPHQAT

[8] = biological target: T2, Oxysterols receptor LXR-alpha (Homo sapiens) (UniProt Q13133); test: Transactivation of LXRalpha (unknown origin) by luciferase reporter gene assay relative to carba-T0901317
T2 sequence (whole entry): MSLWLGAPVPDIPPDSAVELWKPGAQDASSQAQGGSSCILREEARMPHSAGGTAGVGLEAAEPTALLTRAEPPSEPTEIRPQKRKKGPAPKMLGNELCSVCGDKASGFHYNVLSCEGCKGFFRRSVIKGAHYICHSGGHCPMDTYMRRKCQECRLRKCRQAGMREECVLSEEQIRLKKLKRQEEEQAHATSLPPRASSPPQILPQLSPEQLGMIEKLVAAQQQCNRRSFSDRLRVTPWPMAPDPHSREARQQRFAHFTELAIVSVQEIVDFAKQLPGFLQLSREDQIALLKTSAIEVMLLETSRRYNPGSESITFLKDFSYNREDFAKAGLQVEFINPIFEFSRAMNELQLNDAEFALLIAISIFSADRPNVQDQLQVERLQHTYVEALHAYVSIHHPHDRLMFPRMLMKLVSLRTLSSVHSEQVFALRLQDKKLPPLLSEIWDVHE
Outline: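 Heterodimer luciferase assay in COS-1 cells cotransfected with RXRα (0.5 μg), partner receptor (PPARγ or LXRα, 0.5 μg) and partner response element reporter (4.0 μg), plus SEAP. Compound (DMSO below 1%) was added with seeding at about 2.0 × 10⁴ cells/well, then 18 h at 37 °C, 5% CO2. Luciferase was normalized to SEAP. Triplicates, three runs.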

[9] = biological target: T3, Retinoic acid receptor RXR-gamma (Homo sapiens) (UniProt P48443); test: Partial agonist activity at RXRgamma (unknown origin) by luciferase reporter gene assay relative to LGD1069
T3 sequence (whole entry): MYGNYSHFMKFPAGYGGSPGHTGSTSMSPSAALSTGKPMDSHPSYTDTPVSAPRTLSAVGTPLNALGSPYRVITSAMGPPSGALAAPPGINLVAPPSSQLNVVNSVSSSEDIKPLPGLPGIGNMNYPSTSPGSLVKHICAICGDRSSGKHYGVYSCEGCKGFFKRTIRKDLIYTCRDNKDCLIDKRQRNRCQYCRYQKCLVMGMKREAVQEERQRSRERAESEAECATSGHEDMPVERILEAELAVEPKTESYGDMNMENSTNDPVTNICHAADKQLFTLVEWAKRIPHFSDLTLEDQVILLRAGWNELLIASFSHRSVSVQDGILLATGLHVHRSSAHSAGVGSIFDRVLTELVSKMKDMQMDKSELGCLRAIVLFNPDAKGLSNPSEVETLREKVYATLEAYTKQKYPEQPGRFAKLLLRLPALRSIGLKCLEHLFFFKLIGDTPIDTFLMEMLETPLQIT

[10] = biological target: T4, Retinoic acid receptor RXR-alpha (Homo sapiens, UniProt P19793); test: Partial agonist activity at RXRalpha (unknown origin) expressed in COS1 cells after 18 hrs by luciferase reporter gene assay; format: cell-based, COS-1
T4 sequence (P19793 whole entry): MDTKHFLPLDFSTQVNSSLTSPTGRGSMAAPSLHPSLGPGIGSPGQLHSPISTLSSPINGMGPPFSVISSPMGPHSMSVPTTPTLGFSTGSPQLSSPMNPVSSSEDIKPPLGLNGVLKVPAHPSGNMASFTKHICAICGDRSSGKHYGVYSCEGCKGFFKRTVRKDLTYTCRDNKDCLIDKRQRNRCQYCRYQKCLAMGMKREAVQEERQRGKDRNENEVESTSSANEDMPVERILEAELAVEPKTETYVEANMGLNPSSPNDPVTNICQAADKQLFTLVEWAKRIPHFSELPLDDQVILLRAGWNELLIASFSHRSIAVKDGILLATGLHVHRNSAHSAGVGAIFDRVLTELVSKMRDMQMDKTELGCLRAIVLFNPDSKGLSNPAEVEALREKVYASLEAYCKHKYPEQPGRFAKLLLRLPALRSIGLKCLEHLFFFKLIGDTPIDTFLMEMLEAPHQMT
Outline: (§2)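 COS-1 cells in DMEM with 10% FBS at 37 °C, 5% CO2, transfected with RXRα, an RXR-response-element luciferase reporter and a SEAP background vector. Cells were seeded at about 2.0 × 10⁴ per well with compound (DMSO below 1%) for 18 h. Luciferase was normalized to SEAP and expressed relative to 1 μM reference RXR full agonist as 100%. EC50 came from full dose-response curves. Triplicates, at least three experiments.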

[11] = biological target: T5, Retinoic acid receptor RXR-alpha (Homo sapiens) (UniProt P19793); test: Transactivation of RXRalpha (unknown origin) expressed in COS1 cells at 10 uM after 18 hrs by luciferase reporter gene assay relative to bexarotene; format: cell-based; settings: COS-1; outline: as §2
T5 sequence (whole entry): T4 sequence (P19793 whole entry)

`Cc1cc2c(cc1-n1c(C(F)(F)F)nc3cc(C(=O)O)ccc31)C(C)(C)CCC2(C)C` gave an Activity (Mus musculus [1]) of 155.3 mg/dL, an Activity (Mus musculus [2]) of 6.3 IU and an Activity (Mus musculus [3]) of 17.3 IU. For the same molecule, the Activity (Mus musculus [4]) was 42.3 IU, the Activity (Rattus norvegicus [5]) was “Non-toxic” and the Activity (Rattus norvegicus [6]) was “Toxic”. The Activity [7] was “Active”, the Activity [8] was “Active” and the Activity [9] was “Active”. It also gave an EC50 [10] of 15 nM and an Efficacy [11] of 71%.
